# Measurements reported in ChEMBL document CHEMBL2062467, “Design, synthesis, antimicrobial, anti-inflammatory and analgesic activity of novel isoxazolyl pyrimido[4,5-b]quinolines and isoxazolyl chromeno[2,3-d]pyrimidin-4-ones” (2012).
# How the values were obtained:
# Assay type in all cases: functional
# Bacillus subtilis = assay: Antibacterial activity against Bacillus subtilis MTCC 441 after 24 hrs by broth dilution method; details: MTCC 441, 24 h
# Outline: (§1)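 Broth dilution MIC in autoclaved nutrient broth tubes. Test compound was dissolved in acetone, and 100 mg/mL (so in the source) was added to the first tube, then serially diluted across the tubes.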
# [1] = system: Lysinibacillus sphaericus; assay: Antibacterial activity against Bacillus sphaericus MTCC 511 after 24 hrs by broth dilution method; details: MTCC 511, 24 h; outline: as §1
# Staphylococcus aureus = assay: Antibacterial activity against Staphylococcus aureus MTCC 96 after 24 hrs by broth dilution method; details: MTCC 96, 24 h; outline: as §1
# Pseudomonas aeruginosa = assay: Antibacterial activity against Pseudomonas aeruginosa MTCC 741 after 24 hrs by broth dilution method; details: MTCC 741, 24 h; outline: as §1
# Klebsiella aerogenes = assay: Antibacterial activity against Klebsiella aerogenes MTCC 39 after 24 hrs by broth dilution method; details: MTCC 39, 24 h; outline: as §1
# [2] = system: Chromobacterium violaceum; assay: Antibacterial activity against Chromobacterium violaceum MTCC 2656 after 24 hrs by broth dilution method; details: MTCC 2656, 24 h; outline: as §1
# Fusarium oxysporum = assay: Antifungal activity against Fusarium oxysporum after 72 to 96 hrs by agar cup method
# Outline: (§2)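 Agar cup assay on potato dextrose agar. Plates were spread with 0.5 mL of a one-week-old fungal spore suspension, and 6 mm cups were bored into the agar. Different concentrations of compound in acetone were added to the cups. Acetone and clotrimazole served as controls. Plates were held at room temperature for 72–96 h.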
# [3] = Antifungal activity against Verticillium dahliae after 72 to 96 hrs by agar cup method; outline: as §2
# Alternaria solani = assay: Antifungal activity against Alternaria solani after 72 to 96 hrs by agar cup method; outline: as §2
# Rhizoctonia solani = assay: Antifungal activity against Rhizoctonia solani after 72 to 96 hrs by agar cup method; outline: as §2
# Colletotrichum truncatum = assay: Antifungal activity against Colletotrichum capsici after 72 to 96 hrs by agar cup method; outline: as §2
# Pythium aphanidermatum = assay: Antifungal activity against Pythium aphanidermatum after 72 to 96 hrs by agar cup method; outline: as §2
# Rattus norvegicus [4] = assay: Analgesic activity in Albino rat assessed as reaction time at 10 mg/kg, po after 1 hr by Hot plate test
# Outline: (§3)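 Hot plate test of central analgesia in rats, six per group, with a vehicle control group and an Indomethacin group (10 mg/kg po). Test compounds were given orally at 10 mg/kg. Reaction time was read at 0, 1 and 2 h. Values are the mean of six, ± S.E., also expressed as % increase over basal. Statistics used ANOVA/LSD; Dunnett's test vs control (P < 0.05).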
# Rattus norvegicus [5] = assay: Analgesic activity in Albino rat assessed as reaction time at 10 mg/kg, po after 2 hrs by Hot plate test; outline: as §3
Compound,MIC (Bacillus subtilis),MIC [1],MIC (Staphylococcus aureus),MIC (Pseudomonas aeruginosa),MIC (Klebsiella aerogenes),MIC [2],MIC (Fusarium oxysporum),MIC [3],MIC (Alternaria solani),MIC (Rhizoctonia solani),MIC (Colletotrichum truncatum),MIC (Pythium aphanidermatum),Time (Rattus norvegicus [4]),Time (Rattus norvegicus [5])
Cc1noc(/C=C/c2ccccc2)c1N1CN=C2Oc3c(Br)cc(Br)cc3C=C2C1=O,9 mg/L,7 mg/L,8 mg/L,6 mg/L,5 mg/L,8 mg/L,9 mg/L,8 mg/L,7 mg/L,6 mg/L,10 mg/L,8 mg/L,23.3 s,23.4 s
COc1ccc(/C=C/c2onc(C)c2-n2c(C)nc3nc4ccccc4cc3c2=O)cc1,18 mg/L,22 mg/L,25 mg/L,22 mg/L,20 mg/L,16 mg/L,10 mg/L,14 mg/L,16 mg/L,14 mg/L,16 mg/L,18 mg/L,21.7 s,21.4 s
Cc1ccc(/C=C/c2onc(C)c2-n2c(C)nc3nc4ccccc4cc3c2=O)cc1,19 mg/L,23 mg/L,25 mg/L,23 mg/L,18 mg/L,15 mg/L,12 mg/L,12 mg/L,10 mg/L,14 mg/L,18 mg/L,15 mg/L,21.3 s,21.1 s
O=C(O)c1cn(C2CC2)c2cc(N3CCNCC3)c(F)cc2c1=O [CIPROFLOXACIN],20 mg/L,24 mg/L,28 mg/L,–,22 mg/L,20 mg/L,–,–,–,–,–,–,–,–
Cc1noc(/C=C/c2ccccc2)c1N1CN=C2Oc3c(Cl)cc(Cl)cc3C=C2C1=O,15 mg/L,14 mg/L,16 mg/L,15 mg/L,17 mg/L,16 mg/L,16 mg/L,18 mg/L,14 mg/L,15 mg/L,16 mg/L,22 mg/L,28.3 s,21.9 s
COc1ccc(/C=C/c2onc(C)c2N2CN=C3Oc4ccc(Br)cc4C=C3C2=O)cc1,12 mg/L,10 mg/L,8 mg/L,15 mg/L,13 mg/L,10 mg/L,18 mg/L,14 mg/L,12 mg/L,14 mg/L,12 mg/L,20 mg/L,18.8 s,22.6 s
Clc1ccccc1C(c1ccccc1)(c1ccccc1)n1ccnc1 [CLOTRIMAZOLE],–,–,–,–,–,–,28 mg/L,26 mg/L,22 mg/L,25 mg/L,20 mg/L,30 mg/L,–,–
COc1ccc(/C=C/c2onc(C)c2-n2c(C)nc3nc4ccc(Cl)cc4cc3c2=O)cc1,12 mg/L,10 mg/L,13 mg/L,14 mg/L,11 mg/L,14 mg/L,11 mg/L,13 mg/L,12 mg/L,14 mg/L,16 mg/L,17 mg/L,25.1 s,22.6 s
